# Compounds with a hit are over-represented: about 4.8% of the library has one in this group of screens.
# GPR7 antagonist: blocks human GPR7 receptor signaling. GPR7-expressing cells, fluorescence antagonist assay. inhibition, % at 4.4 µM. actives 1.1% (n = 290,000). AID 1861; in the data active = inhibition above about 16%, passing the limit was not always enough;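 note: cells stimulated with the agonist NPW; 0% = agonist with vehicle and 100% = vehicle without agonist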
# Target sequence (P48145 whole entry, looked up): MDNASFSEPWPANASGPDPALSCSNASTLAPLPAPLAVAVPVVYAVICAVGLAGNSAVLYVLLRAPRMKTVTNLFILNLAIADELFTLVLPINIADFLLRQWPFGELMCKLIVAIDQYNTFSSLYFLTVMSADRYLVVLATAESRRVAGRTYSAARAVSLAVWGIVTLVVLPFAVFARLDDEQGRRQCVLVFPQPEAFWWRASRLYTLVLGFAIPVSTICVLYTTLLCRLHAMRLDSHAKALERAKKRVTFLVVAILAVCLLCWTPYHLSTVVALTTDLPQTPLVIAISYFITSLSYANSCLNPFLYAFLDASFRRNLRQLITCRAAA
# 697 NFkB inh: lowers PMA/ionomycin-induced NF-kB signal in 697 B cells; 697 B-cell NF-kB luciferase reporter, 16 h; inhibition, % at 4 µM; actives 0.33% (n = 330,000); AID 435022; in the data active = inhibition above about 35%
# HSF1 inhib: HSF1 inhibition. NIH3T3-HGL HSE-luciferase, MG132-induced, luminescence 8 h; active compounds read low. activity change, negative = inhibition, % at 7.5 µM (by protocol). actives 0.77% (n = 300,000). AID 2098;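 active = more than half of replicate wells show activity change below -50%, luminescence cut by over half; inconclusive = some wells, but at most half, below -50%; inactive = no replicate well below -50%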;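 note: luciferase reports HSF-1 transcriptional activity via heat shock element; 0% = median of DMSO wells and -100% = zero luminescence signal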
# T cruzi inh: blocks replication of Trypanosoma cruzi; T. cruzi beta-gal in NIH3T3, luminescence, 90 h; inhibition, % (test concentration not listed); actives 1.4% (n = 300,000); AID 1885;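 active = mean inhibition across valid replicates above about 55%, limit read from the data; inconclusive = mean below that limit but half or more replicates reach it; inactive = mean below it, under half of replicates reach it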;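 note: signal also drops with host cell toxicity which is not excluded here; 0% = plate median of DMSO wells and 100% = zero luminescence signal; higher percent means less beta-gal luminescence so fewer parasites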
#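 System: Mouse NIH/3T3 fibroblasts infected with β-gal-expressing T. cruzi Tulahuen C4 | Quantity: NIH/3T3 cells, 5,000 per well | Reagent: 5000 reporter trypomastigotes per well | Dosing: Compound pinned at 50 nL/well, DMSO | Schedule: 3 h host attachment, then at least 90 h co-culture | Detection: GalScreen luminescence, 60 min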
# Jurkat NFkB inh: lowers PMA/ionomycin-induced NF-kB signal in Jurkat cells; PMA/ionomycin-induced NF-kB luciferase reporter, luminescence; inhibition, % at 4 µM; actives 0.53% (n = 330,000); AID 435003; in the data active = inhibition above about 50%
# HSF1 activator: increases HSF-1 driven luciferase reporter signal; actives 1.7% (n = 300,000); NIH3T3-HGL HSF-1 luciferase reporter, MG132, 8 h; 100% = twice DMSO control signal; AID 504408; activation, % at 9 µM;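 active = mean replicate activation of at least 50% with a set share of replicates each reaching 50%; inconclusive = only one of those two conditions met; inactive = mean below 50% and too few replicates reaching it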;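 note: 0% = median of the neutral control wells and 100% = twice that signal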
# * hit, by the source's call; u = inconclusive; x = no result given.
SMILES,GPR7 antagonist,697 NFkB inh,HSF1 inhib,T cruzi inh,Jurkat NFkB inh,HSF1 activator
CC(=O)c1ccc(N(CC(=O)NCc2ccc3c(c2)OCO3)C(=O)c2csnn2)cc1,-6.7,16.1,-4.2,12.6,3.6,2.3
c1csc(COc2ccccc2CNC2CCCCC2)c1,23.8*,7.5,-0.5,-15.5,-0.3,12.9
O=c1cc(-c2c(F)c(F)c(F)c(F)c2F)oc2ccccc12,-16.6,6.2,0.4,-11.4,6.8,-10.2
O=c1[nH]c(CSc2ncc(C(F)(F)F)cc2Cl)nc2ccccc12,-11.1,-11.2,38.1,5.4,-10.8,63.5*
COc1ccc(Br)cc1CN(C)C(=O)CNC(=O)c1ccc2ccccc2c1,-2.7,14.1,5.1,4.1,23.4,8.7
CCN(C(=O)c1ccc2c(=O)n3c(nc2c1)CCCCC3)c1cc(OC)ccc1OC,-0.3,7.7,-3.9,3.5,1.5,-2.1
CCN(CC)c1ccc(NC(=O)CCN2C(=O)c3ccccc3S2(=O)=O)c(C)c1,x,-5.8,-1.7,1.6,-5.5,4.0
Cc1cc(N/N=C/c2ccccc2[N+](=O)[O-])nc(-n2nc(C)cc2C)n1,-14.3,-18.5,-14.1,69.0*,5.5,-16.3
O=C(CCCc1ccccc1)NC12CC3CC(CC(C3)C1)C2,9.8,-148.8,22.7,-1.8,-122.8,69.2*
Cn1c(SCC(=O)NC(=O)NCc2ccccc2)nnc1C(F)(F)F,x,8.0,x,x,6.4,x
CSc1nc(NCC(C)O)c2c3c(sc2n1)CN(C)CC3 (stereo not given),15.6,1.1,-2.6,10.5,-10.9,-0.4
COc1ccc2c(c1)c(C(=O)CN1CCCCC1)c(C)n2C,x,20.8,32.2,21.9,-15.9,72.0*
Cc1nc2ccccn2c1C(=O)/C=C/c1ccc(F)cc1,24.5,-110.6,175.1,-7.4,-61.4,199.7*
O=C(N/N=C/c1ccc(-c2ccc(Br)cc2)o1)c1ccc2c(c1)OCO2,19.9,-12.5,4.5,74.2*,-19.1,12.7
Cc1ccc(NC(=O)c2cc(-c3ccco3)on2)cc1C,0.3,-22.5,39.1,-6.6,-82.7,54.9*
Cc1c(C(=O)Nc2ccc3c4c(cccc24)CC3)cccc1[N+](=O)[O-],-5.6,-20.7,-3.4,7.4,-1.7,10.2
COc1ccc2[nH]c(C)c(CCN(Cc3cccs3)C(=S)Nc3cccc(F)c3)c2c1,16.2,-14.0,5.7,62.9*,-21.1,14.5
COc1cccc(C(=O)Nc2ccccc2)c1,7.1,15.7,2.5,-14.9,-36.7,30.1
O=C1c2ccccc2C(=O)N1CC(O)Cn1nnc2ccccc21 (stereo not given),-6.5,14.5,-31.2,-13.3,-3.3,-44.9
O=[N+]([O-])c1cc(-c2nnc(Nc3ccccc3)c3ccccc23)ccc1N1CCOCC1,-5.6,-62.0,-7.2,57.2*,-10.4,-9.7
COc1cc(CNCCc2ccccc2F)ccc1OCC(=O)N1CCCCC1,-2.1,-18.6,-1.2,61.8*,-8.4,14.8
O=C(N/N=C/c1ccc2c(c1)OCO2)c1ccc2c(c1)OCO2,-2.4,-38.8,1.7,-3.9,-2.8,5.9
CS(=O)(=O)c1nc(-c2ccc(F)cc2)cc(C(F)(F)F)n1,18.6,x,-92.9*,u,x,-92.5
Cc1ccc(-n2ncc3c(NCc4ccc5c(c4)OCO5)ncnc32)c(C)c1,3.4,-16.8,-55.1*,15.9,-15.5,-61.9
COc1ccc(CC(=O)Nc2nnc(C(C)C)s2)cc1OC,-3.0,-5.1,14.0,-1.7,8.5,29.2
SMILES,GPR7 antagonist,697 NFkB inh,HSF1 inhib,T cruzi inh,Jurkat NFkB inh,HSF1 activator
COc1ccc(-c2cc3ccc(O)cc3oc2=O)cc1,14.3,-109.0,25.8,-11.8,-49.6,51.1*
CC(C)(C)c1csc(NC(=O)c2ccc3nccnc3c2)n1,-16.1,-95.4,3.8,1.3,-100.4,38.2
COc1cccc(C2CC(c3cccs3)=NN2C(=O)c2ccco2)c1O (stereo not given),-11.4,12.5,72.7,17.9,8.2,62.8*
COc1ccccc1C(=O)NCC(=O)OCC(=O)c1cccc2ccccc12,x,8.9,19.0,-6.3,3.5,60.3*
CC1(C)CC(=O)C=C(NCCN2CCN(C(=S)Nc3ccccc3)CC2)C1,-9.9,9.3,-3.4,-2.6,7.9,12.8
Cn1nc([N+](=O)[O-])c(C(C#N)c2ccccn2)c(Cl)c1=O (stereo not given),-13.7,-11.6,25.5,63.8*,-2.2,34.9
Cc1nnc(SCC(=O)Nc2cc(C(F)(F)F)ccc2N2CCOCC2)o1,-2.8,-5.8,2.2,-4.8,-6.1,18.1
COc1ccc(NC(=O)n2ncc3c(C)cccc32)cc1OC,-1.9,-40.8,30.3,2.2,-79.2,53.4*
CC1(C(=O)N/N=C/c2ccc3c(c2)OCO3)CC1(Br)Br (stereo not given),-14.0,3.2,2.3,-7.7,7.4,4.2
COC(=O)/C(=C/c1cccnc1)NC(=O)c1ccccc1,-2.3,11.8,39.1,-19.7,5.9,92.0*
CC(C)(C)NC(=O)C(c1ccncc1)N(Cc1ccc(F)cc1)C(=O)c1ccc(-c2ccccc2)[nH]1 (stereo not given),11.1,-1.0,89.9,58.9*,0.8,86.8*
COc1ccc(/C=N/NC(=O)c2ccc3c(c2)OCCO3)cc1[N+](=O)[O-],0.9,-0.3,-79.6*,-24.0,-12.9,-76.3
Cc1ccc(OC(=O)c2sc3ncn(C)c(=O)c3c2C)cc1,-5.8,-100.7,14.9,0.3,-55.5,4.9
CN(C)C(=S)Nc1nc2ccccc2s1,-2.8,x,45.2,56.5*,x,82.7*
Cc1ccc(Nc2cc(C)nn2-c2nc(C)cc(C)n2)cc1,-8.3,-1.3,-1.0,37.0,-12.4,-23.0
O=C(NCCN1C(=O)S/C(=C\c2cccs2)C1=O)[C@H](Cc1ccccc1)N1C(=O)c2ccccc2C1=O,-8.2,-14.5,4.1,11.7,-5.6,-1.9
CCc1ccccc1-n1c(SCC(=O)Nc2ccc3c(c2)OCCO3)nc2[nH]ncc2c1=O,-13.5,-7.6,-67.8*,22.1,20.1,-75.4
COc1ccc(C2NN=C(c3ccc(C)cc3)S2)cc1OC (stereo not given),0.3,-119.5,16.6,-0.4,-136.5,35.8
COc1ccc(N2CCN(C(=S)NC(=O)c3cccs3)CC2)c([N+](=O)[O-])c1,-7.5,11.8,20.7,10.4,-6.3,22.5
CC1(C)CC(=O)C(=Cc2cn(-c3ccccc3)nc2-c2ccccc2)C(=O)C1,x,7.2,100.3,-26.7,3.6,147.2*
CCOc1ccc(N=Nc2c(N)[nH][nH]c2=O)cc1,-7.4,-42.1,-77.9*,-4.5,-24.9,-83.0
